Measurements from PMC5935190 (Drug Design, Development and Therapy, 2018).
≈ marks a conversion by molar mass, not a printed value. Entries after “also recorded” stand apart in the source; their conditions may differ.

Tests used:
[1] = target: T1, M. tuberculosis BioA (Mycobacterium tuberculosis, UniProt P9WQ81); assay: biochemical; assay type: biochemical
T1 sequence (P9WQ81 1-437): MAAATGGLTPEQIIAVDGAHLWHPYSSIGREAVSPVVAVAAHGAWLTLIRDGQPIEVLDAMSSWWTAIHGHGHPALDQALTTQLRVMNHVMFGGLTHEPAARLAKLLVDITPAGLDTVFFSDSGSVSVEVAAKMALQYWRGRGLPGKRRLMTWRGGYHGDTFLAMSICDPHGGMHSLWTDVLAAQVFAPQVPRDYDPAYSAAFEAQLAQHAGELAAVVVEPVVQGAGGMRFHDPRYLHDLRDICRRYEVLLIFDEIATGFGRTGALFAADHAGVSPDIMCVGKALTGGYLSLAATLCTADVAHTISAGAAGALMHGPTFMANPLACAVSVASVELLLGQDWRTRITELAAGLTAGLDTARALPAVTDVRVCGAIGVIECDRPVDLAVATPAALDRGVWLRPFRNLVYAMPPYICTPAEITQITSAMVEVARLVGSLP

[2] = system: M. tuberculosis H37Rv; assay: microbe, parasite or virus in culture; assay type: cell-based; details: Mycobacterium tuberculosis, read-out: MIC90 in Sauton's medium
[3] = system: Chinese hamster ovary cell line (CHO); assay: Cytotoxicity assay; assay type: cell-based; details: at 50 μg/mL
Procedure, shortened: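 CHO cells were grown in DMEM with 10% FBS and 1X antibiotic-antimycotic, then seeded at 1×10^4 cells per well. They were exposed to the test compound at 1 μg/mL to 200 μg/mL for 48 h. 0.01% resazurin dye was then added to measure cell viability.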

[4] = system: M. tuberculosis H37Rv; assay type: cell-based, Mycobacterium tuberculosis

Structure (SMILES)	IC50 ([1]; IC50 (μM) BioA) [µM]	IC50 ([1]; IC50 (μg/mL) BioA, mean ± SD) [µM]	MIC90 [2] [µg/mL]	Toxicity in CHO cell line [3]	Percent inhibition of BioA at 100 μg/mL [1]	MIC90 (μM) for M. tuberculosis growth inhibition [4] [µM]	MIC90 (μg/mL) for M. tuberculosis growth inhibition [4] [µg/mL]
CC1(c2ccc(S(=O)(=O)c3ccccc3)cc2)OC(=O)C=CC1=O (stereo not shown) [Compound A65, 6-methyl-6-[4-(phenylsulfonyl)phenyl]-2H-pyran-2,5(6H)-dione]	114	114	80 (≈ 234 µM)	moderate toxicity	–	–	–
O=C(O)c1ccc(C=NNC(=O)c2cccc3ccccc23)cc1 [Compound X21]	–	–	–	–	weak inhibition; also recorded: poor inhibition	7.86	2.5
